dFosB activator: activators of delta FosB homodimer, primary screen, biochemical, fluorescence polarization, TAMRA-CDK5 oligo, single point. purified delta FosB; percent of positive-control signal above neutral wells. AID 493131, 2011. actives 0.99% (n = 340,000). activation, % at 25 µM;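 active means mean activation above about 17%, with every replicate also reaching it, limit read from the data, passing the limit was not always enough; inconclusive means only one of the two conditions met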
Target sequence (P13346 whole entry, looked up): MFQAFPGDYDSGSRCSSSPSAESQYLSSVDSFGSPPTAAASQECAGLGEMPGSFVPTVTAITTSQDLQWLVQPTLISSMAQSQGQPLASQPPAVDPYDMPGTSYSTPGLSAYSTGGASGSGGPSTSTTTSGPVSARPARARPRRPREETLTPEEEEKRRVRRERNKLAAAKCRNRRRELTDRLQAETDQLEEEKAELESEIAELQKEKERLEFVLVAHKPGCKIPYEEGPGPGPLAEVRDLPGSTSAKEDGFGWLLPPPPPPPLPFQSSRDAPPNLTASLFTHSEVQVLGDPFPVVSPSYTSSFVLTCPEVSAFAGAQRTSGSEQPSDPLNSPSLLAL
SR-BI DiI inh: inhibitors of SR-BI mediated HDL lipid uptake, primary screen, ldlA[mSR-BI] cells, fluorescence, single point. actives 0.96% (n = 320,000). AID 488896, 2010. ldlA[mSR-BI] CHO cells, DiI-HDL uptake fluorescence, 3 h. inhibition, % at 12.5 µM;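 active means mean replicate inhibition of at least 70% and a set share of replicates each scoring 70 or more; inconclusive means meets just one of the two criteria; inactive means fails both criteria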;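 further: 0% = median of neutral control wells and 100% = median of positive control wells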
SR-BI uptake up: activators of SR-BI mediated DiI-HDL uptake, primary screen, ldlA[mSR-BI] CHO cells, DiI fluorescence; 3 h; 100 = double the neutral-control signal; activation, % at 12.5 µM; AID 504775, 2011; actives 0.096% (n = 320,000);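 active means mean replicate activation of at least 60% and every replicate at or above 60%; inconclusive means mean or all-replicate condition met, but not both; inactive means mean below 60% and not all replicates reaching 60%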;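 further: 0% = median plate neutral-control signal and 100% = twice that signal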
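System: LDL receptor-deficient CHO ldlA cells overexpressing murine SR-BI | Timing: 3 h uptake period with compound, 37 °C | Medium: HEPES-buffered (25 mM, pH 7.4) F12 plus 0.5% BSA | Dosing: Single-point compound dose | Signal: Bottom-read fluorescence, 550/595 nm | Read-out: Retained DiI signal reflecting DiI-HDL uptake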
CDK5 inh: inhibitors of human CDK5/p35 kinase, primary screen, biochemical, single concentration; Cyclin-dependent kinase 5 (Homo sapiens) + Cyclin-dependent kinase 5 activator 1 (Homo …; Recombinant CDK5/p35, ADP-Glo luminescence, 60 min; inhibition, % at 10 µM; actives 0.01% (n = 330,000);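 active means highest replicate inhibition of at least 50% and at least 75% of replicates reaching 50%; inconclusive means only one of the two criteria met; inactive means both criteria failed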;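 further: plate controls were DMSO neutral control for no effect and GW8510 at 10 µM for full effect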
DiI quencher: counter-screen for SR-BI lipid transfer inhibitors: DiI fluorescence quenchers. shares compounds with SR-BI DiI inh. cell-free DiI-HDL fluorescence quenching, 30 min. AC50, µM (series often up to 35 µM), for the others: at the top dose activity change, negative = quenching. actives 20% (n = 470). AID 540326;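 active means quenching, a falling signal, with AC50 below a set limit tied to the top valid dose, actives reach about 32 µM in these data; inconclusive means no clear call, values can overlap the other calls; inactive means rising signal, and the rest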
* = called active by the depositor; ? = inconclusive; · = no result shown. The list is not random: actives were taken first. Their share in the collection is about 2%.

SMILES | dFosB activator | SR-BI DiI inh | SR-BI uptake up | CDK5 inh | DiI quencher
CSc1nccc(-c2sc(SC)c(C#N)c2-c2ccccc2)n1 | -4.7 | 84.2* | -84.2 | 1.0 | -3.2%
C[C@@H]1COC(=O)[C@H](NC(=O)OCC2c3ccccc3-c3ccccc32)C/C=C\C[C@@H](CC(=O)N[C@@H](CO)Cc2ccccc2)C(=O)N1 | 8.4 | 83.8* | -83.8 | -0.8 | -5.5%
CCOC(=O)Nc1ccc2c(c1)N(C(=O)C(C)N1CCCC1)c1ccccc1CC2 (stereo not drawn) | -3.8 | -16.3 | 16.3 | 0.0 | -0.8%
COc1cc(NC(=O)c2cc(-c3ccccc3Cl)on2)cc(OC)c1OC | 5.7 | 82.7* | -82.7 | 0.6 | -2.4%
Cc1ccccc1C(=O)Nc1ccnn1C1CCN(C(C)Cc2ccccc2F)CC1 (stereo not drawn) | -4.8 | -3.0 | 3.0 | 0.1 | ·
CCOC(=O)/C=c1/s/c(=C\c2c(OC)ccc3ccccc23)c(=O)n1CC(=O)NCC1CCCO1 (stereo not drawn) | 2.9 | -285.8 | ? | -0.9 | ·
O=C(c1ccc([N+](=O)[O-])cc1)N1CCOC12CCN(c1ncc(C(F)(F)F)cc1Cl)CC2 | 5.6 | -2.7 | 2.7 | -0.7 | -18.7%
CCOC(=O)c1c(Nc2nc(C)c(C(=O)NC)s2)sc(C)c1C | -12.1 | 93.3* | -93.3 | -1.4 | -13.5%
Cc1ccccc1S(=O)c1ccccc1C(=O)O (stereo not drawn) | 8.4 | 3.3 | -3.3 | 0.8 | ·
Cc1cc(C)cc(NC(=O)CCc2c(C)nn(-c3ccc(N4CCCCC4)nn3)c2C)c1 | -6.1 | 79.5* | -79.5 | 1.0 | -2.6%
O=C(CN1CCN(c2ncc(C(F)(F)F)cc2Cl)CC1)NCCNc1ncc(C(F)(F)F)cc1Cl | -4.4 | 75.4* | -75.4 | 1.9 | -0.6%
O=C(c1cccc(Cl)c1)N1CCC2CC1c1cc(-c3ccccc3)ccc12 (stereo not drawn) | -1.5 | 13.0 | -13.0 | -0.3 | -5.2%
CCOC(=O)C1(Cc2ccc(Cl)cc2)CCN(C(=O)c2cscn2)CC1 | -1.5 | 4.1 | -4.1 | -3.3 | ·
Cc1ccc(CNC(=O)Cn2nnc(C(=O)Nc3cccc(C)c3C)c2N)cc1 | 5.8 | -4.6 | 4.6 | · | ·
CC(=O)Nc1ccc(S(=O)(=O)N2CCC(C(=O)NCCC(=O)NCc3ccccc3)CC2)cc1 | -5.7 | 119.4* | -119.4 | -1.5 | -2.6%
CCCCN(C(=O)c1cccc(S(=O)(=O)N2CCN(C)CC2)c1)c1c(N)n(CC(C)C)c(=O)[nH]c1=O | -2.6 | -40.5 | 40.5 | -1.9 | ·
O=C(C[C@@H]1C/C=C\C[C@H](NC(=O)OCC2c3ccccc3-c3ccccc32)C(=O)O[C@H](c2ccccc2)CNC1=O)NCCO | -3.2 | 36.1 | -36.1 | 4.3 | -10.3%
O=C(c1ccc(-n2nc(C(F)(F)F)c3c2CCCC3)cc1)N1CCOCC1 | -5.8 | 79.3* | -79.3 | 0.1 | -0.9%
CN1CCN(C2=Nc3cc(Cl)ccc3Nc3ccccc32)CC1 | -0.7 | 27.8 | -27.8 | -0.4 | ·
CCOCCOC(=O)c1[nH]c2c(c1C)C(=O)CC(c1ccccc1)C2 (stereo not drawn) | -2.1 | 51.1 | -51.1 | 0.7 | ·
O=C(C[n+]1cc(-c2ccc(F)cc2)n2c1CCC2)Nc1nc(-c2ccc(F)cc2)cs1 | ? | 1.0 | -1.0 | -1.0 | ·
Cc1ccc(-n2c(C)nc3c(cnn3-c3ccccc3Cl)c2=O)cc1C | -5.6 | 19.0 | -19.0 | 0.9 | ·
CN(C)C(=O)c1ccc(-n2nc(C(F)(F)F)c3c2CCCC3)cc1 | -1.2 | 82.7* | -82.7 | 3.0 | -5.1%
COc1ccc(/C=N/NC(=O)c2ccc(COc3cccc4cccnc34)cc2)cc1O | 6.1 | · | · | 1.9 | ·
Cc1ccc(OCc2cc(C(=O)N3CCCC(O)C3)no2)cn1 (stereo not drawn) | 7.5 | -3.1 | 3.1 | 0.5 | -0.4%
O=C(Nc1ccc(-c2nc3ccccc3o2)cc1)c1cc(-n2cnnc2)ccc1Cl | -0.5 | ? | -73.4 | 1.3 | 8.1%
CC(CCc1ccccc1)NC(=O)C1CCN(C(=O)c2sccc2-n2cccc2)CC1 (stereo not drawn) | -3.6 | 87.7* | -87.7 | -4.9 | -3.2%
CCCCCOC(=O)c1[nH]c2c(c1C)C(=O)CC(c1ccco1)C2 (stereo not drawn) | -5.7 | 79.6* | -79.6 | -1.0 | -4.6%
